Assay results taken from ChEMBL document CHEMBL1123173, “Synthesis and antiherpes virus activity of phosphate and phosphonate derivatives of 9-[(1,3-dihydroxy-2-propoxy)methyl]guanine” (1986).
Calls of active or inactive are those of the source. The rule behind the calls is not given here.

What was measured:
Mus musculus [1] = test: (§1) Effect of oral treatment with compound on HSV-2 induced mortality in mice at 10 mg/kg dose; NS=Not significant; format: functional, organism-based; design: dose 10 mg/kg
Outline: (§2)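 Female Swiss-Webster mice, about 20 g, infected intraperitoneally with 5×10^4 PFU of HSV-2 strain G (about ten LD50). Oral dosing once every 24 h for 4 days, starting 24 h post-infection, with a saline-treated control group. Groups of 19–20 mice. Survivors were scored and compared by Fisher exact test. Mean survival time (days ± SD) was compared by Mann-Whitney U test. NS means p > 0.05.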

Mus musculus [2] = test: Effect of oral treatment with compound on HSV-2 induced mortality in mice at 5 mg/kg dose; 8/20; format: functional; outline: as §2
Vero [3] = test: In vitro antiviral activity was measured against HSV-1 (MP-PAA/DHPG) in Vero cells; format: functional; details: Chlorocebus sabaeus, read-out: ID50 (the source's name)
Mus musculus [4] = test: Effect of on mean survival time upon oral treatment on HSV-2 induced mortality in mice at 10 mg/kg dose; format: functional; outline: as §2
Mus musculus [5] = test: as §1; format: functional, organism-based; design: dose 10 mg/kg; remark: listed apart in the source
Outline: (§3)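 Female Swiss-Webster mice (ca. 20 g) infected intraperitoneally with 5×10^4 PFU HSV-2 strain G (about ten 50% lethal doses). Oral dosing once every 24 h for 4 days, starting 24 h postinfection; saline controls. Survivors/total recorded, survivor increase tested by Fisher exact test; mean survival time (days ± standard deviation) compared by Mann-Whitney U test.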

Mus musculus [6] = test: Effect of oral treatment with compound on HSV-2 induced mortality in mice at 20 mg/kg dose; 10/20; format: functional; outline: as §2
Vero [7] = test: In vitro antiviral activity was measured against HSV-1(F) in Vero cells; format: functional; details: Chlorocebus sabaeus, read-out: ID50 (the source's name)
Vero [8] = test: In vitro anticellular activity was measured against vero cells; format: functional; details: Chlorocebus sabaeus, read-out: ID50 (the source's name)
Outline: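 Cell proliferation assay in uninfected Vero cells.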

Vero [9] = test: In vitro antiviral activity was measured against HSV-2(G) in Vero cells; format: functional; details: Chlorocebus sabaeus, read-out: ID50 (the source's name)
Mus musculus [10] = test: Effect of on mean survival time upon oral treatment on HSV-2 induced mortality in mice at 5 mg/kg dose; format: functional; outline: as §2
MRC5 = test: In vitro antiviral activity was measured against HCMV(AD-169) in MRC5 cells; format: functional; details: Homo sapiens, read-out: ID50 (the source's name)
Mus musculus [11] = test: Effect of oral treatment with compound on HSV-2 induced mortality in mice at 10 mg/kg dose; 3/20; format: functional; outline: as §2
Vero [12] = test: In vitro antiviral activity was measured against HSV-1 (F delta 305) in Vero cells; format: functional; details: Chlorocebus sabaeus, read-out: ID50 (the source's name)
Mus musculus [13] = test: Effect of oral treatment with compound on HSV-2 induced mortality in mice at 20 mg/kg dose; format: functional; outline: as §2
Mus musculus [14] = test: (§4) Effect of oral treatment with compound on HSV-2 induced mortality in mice at 5 mg/kg dose; NS=Not significant; format: functional, organism-based; design: dose 5 mg/kg; outline: as §3
Mus musculus [15] = test: as §4; format: functional, organism-based; design: dose 5 mg/kg; outline: as §2; remark: listed apart in the source
Mus musculus [16] = test: Effect of on mean survival time upon oral treatment on HSV-2 induced mortality in mice at 20 mg/kg dose; format: functional; outline: as §2
Mus musculus [17] = test: Effect of subcutaneous treatment with compound on HSV-2 induced mortality in mice at 30 mg/kg dose; 2/15; format: functional
Outline: (§5)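 Female Swiss-Webster mice, about 20 g, challenged intraperitoneally with 5×10^4 PFU of HSV-2 strain G (about ten LD50). Subcutaneous dosing once daily for 4 days, beginning 24 h after infection, with a saline control group. 15 mice per group. Survivor numbers were compared by Fisher exact test and mean survival time (± SD) by Mann-Whitney U test. NS means p > 0.05.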

Mus musculus [18] = test: Effect of subcutaneous treatment with compound on HSV-2 induced mortality in mice at 15 mg/kg dose; 0/15; format: functional; outline: as §5
Mus musculus [19] = test: Effect of subcutaneous treatment with compound on HSV-2 induced mortality in mice at 30 mg/kg dose; NS=Not significant; format: functional, organism-based; design: dose 30 mg/kg; outline: as §5
Mus musculus [20] = test: Effect of subcutaneous treatment with compound on HSV-2 induced mortality in mice at 15 mg/kg dose; format: functional; outline: as §5
Mus musculus [21] = test: Effect of subcutaneous treatment with compound on HSV-2 induced mortality in mice at 5 mg/kg dose; 2/15; format: functional; outline: as §5
Mus musculus [22] = test: (§6) Effect of subcutaneous treatment with compound on HSV-2 induced mortality in mice at 5 mg/kg dose; NS=Not significant; format: functional, organism-based; design: dose 5 mg/kg; outline: as §5
Mus musculus [23] = test: Effect of subcutaneous treatment with compound on HSV-2 induced mortality in mice at 15 mg/kg dose; NS=Not significant; format: functional, organism-based; design: dose 15 mg/kg; outline: as §5
Mus musculus [24] = test: as §6; format: functional, organism-based; design: dose 5 mg/kg; remark: listed apart in the source
Outline: as §3, with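 “Subcutaneous” for “Oral”, “daily” for “every 24 h”, “recorded,” for “recorded, survivor increase tested by”, “test for survival;” for “test;”, “(±” for “(days ±”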

Mus musculus [25] = test: Effect of subcutaneous treatment with compound on HSV-2 induced mortality in mice at 30 mg/kg dose; format: functional; outline: as §5
Mus musculus [26] = test: Effect of subcutaneous treatment with compound on HSV-2 induced mortality in mice at 1.5 mg/kg dose; format: functional; outline: as §5
Mus musculus [27] = test: Effect of oral treatment with compound on HSV-2 induced mortality in mice at 20 mg/kg dose; 11/20; format: functional; outline: as §2
Mus musculus [28] = test: Effect of oral treatment with compound on HSV-2 induced mortality in mice at 5 mg/kg dose; 0/19; format: functional; outline: as §2
Mus musculus [29] = test: Effect of oral treatment with compound on HSV-2 induced mortality in mice at 10 mg/kg dose; format: functional; outline: as §2
Mus musculus [30] = test: Effect of subcutaneous treatment with compound on HSV-2 induced mortality in mice at 5 mg/kg dose; 10/15; format: functional; outline: as §5
Mus musculus [31] = test: Effect of oral treatment with compound on HSV-2 induced mortality in mice at 10 mg/kg dose; 6/20; format: functional; outline: as §2
Mus musculus [32] = test: Effect of subcutaneous treatment with compound on HSV-2 induced mortality in mice at 1.5 mg/kg dose; 8/15; format: functional; outline: as §5
Mus musculus [33] = test: Effect of oral treatment with compound on HSV-2 induced mortality in mice at 5 mg/kg dose; format: functional; outline: as §2
Mus musculus [34] = test: Effect of subcutaneous treatment with compound on HSV-2 induced mortality in mice at 5 mg/kg dose; format: functional; outline: as §5
Mus musculus [35] = test: Effect of subcutaneous treatment with compound on HSV-2 induced mortality in mice at 15 mg/kg dose; 15/15; format: functional; outline: as §5
Mus musculus [36] = test: Effect of oral treatment with compound on HSV-2 induced mortality in mice at 20 mg/kg dose; 3/20; format: functional; outline: as §2
Mus musculus [37] = test: (§7) Effect of oral treatment with compound on HSV-2 induced mortality in mice at 20 mg/kg dose; NS=Not significant; format: functional, organism-based; design: dose 20 mg/kg; outline: as §3
Mus musculus [38] = test: Effect of oral treatment with compound on HSV-2 induced mortality in mice at 10 mg/kg dose; 0/20; format: functional; outline: as §2
Mus musculus [39] = test: Effect of oral treatment with compound on HSV-2 induced mortality in mice at 5 mg/kg dose; 3/20; format: functional; outline: as §2
Mus musculus [40] = test: as §7; format: functional, organism-based; design: dose 20 mg/kg; outline: as §2; remark: listed apart in the source
Mus musculus [41] = test: Effect of oral treatment with compound on HSV-2 induced mortality in mice at 20 mg/kg dose; 12/20; format: functional; outline: as §2
Mus musculus [42] = test: Effect of oral treatment with compound on HSV-2 induced mortality in mice at 5 mg/kg dose; 1/19; format: functional; outline: as §2
Mus musculus [43] = test: Effect of oral treatment with compound on HSV-2 induced mortality in mice at 10 mg/kg dose; 2/20; format: functional; outline: as §2
Mus musculus [44] = test: Effect of oral treatment with compound on HSV-2 induced mortality in mice at 10 mg/kg dose; 4/20; format: functional; outline: as §2
Mus musculus [45] = test: Effect of oral treatment with compound on HSV-2 induced mortality in mice at 20 mg/kg dose; 6/20; format: functional; outline: as §2

Row | SMILES | Survivor increase (Mus musculus [1]) | IC50 (Vero [3]) [µM] | MST (Mus musculus [4]) [days] | IC50 (Vero [7]) [µM] | IC50 (Vero [8]) [µM] | IC50 (Vero [9]) [µM] | MST (Mus musculus [10]) [days] | IC50 (MRC5) [µM] | IC50 (Vero [12]) [µM] | Survivor increase (Mus musculus [13]) | p-value for mean survival time increase (Mus musculus [13]) | MST increase (Mus musculus [14]) | Survivor increase (Mus musculus [15]) | MST (Mus musculus [16]) [days] | MST increase (Mus musculus [29]) | other results
1 | Nc1nc2c(ncn2COC2COP(=O)(O)OC2)c(=O)[nH]1 (stereo not drawn) | inactive | 7 | 10.6 | 2 | 40 | 6 | 10.4 | 6 | 0.5 | 0.01 | <0.01 | inactive | inactive | 11.6 |  | Survivors (Mus musculus [2]): 8; MST increase (Mus musculus [5]): inactive; Survivors (Mus musculus [6]): 10; Survivors (Mus musculus [11]): 3
2 | Nc1nc(N)c2ncn(COC3COP(=O)(O)OC3)c2n1 (stereo not drawn) |  |  |  | 125 |  | > 100 |  |  | 80 |  |  |  |  |  |  | Survivors (Mus musculus [17]): 2; Survivors (Mus musculus [18]): 0; Survivor increase (Mus musculus [19]): inactive; MST increase (Mus musculus [20]): 0.025; Survivors (Mus musculus [21]): 2; Survivor increase (Mus musculus [22]): inactive; Survivor increase (Mus musculus [23]): inactive; MST increase (Mus musculus [24]): inactive; MST increase (Mus musculus [25]): 0.01
3 | Nc1nc2c(ncn2COC(CO)CO)c(=O)[nH]1 [GANCICLOVIR] | inactive | 125 | 10.9 | 0.2 | 450 | 1.6 |  | 5 | 10 | 0.005 | <0.01 |  | inactive | 11.9 | <0.025 | MST increase (Mus musculus [20]): <0.001; Survivor increase (Mus musculus [20]): <0.001; MST increase (Mus musculus [26]): <0.001; Survivor increase (Mus musculus [26]): 0.01; Survivors (Mus musculus [27]): 11; Survivors (Mus musculus [28]): 0; Survivors (Mus musculus [30]): 10; Survivors (Mus musculus [31]): 6; MST (Mus musculus [10]; 5 mg/kg): 11.3 days; Survivors (Mus musculus [32]): 8; MST increase (Mus musculus [33]): <0.01; MST increase (Mus musculus [34]): <0.001; Survivor increase (Mus musculus [34]): <0.001; Survivors (Mus musculus [35]): 15
4 | Nc1nc(O)c2ncn(COC(CO)CCP(=O)(O)O)c2n1 (stereo not drawn) | inactive | > 200 | 8.3 | 28 | > 1000 | > 100 | 8.2 | 10 | 50 |  |  | inactive | inactive | 8.3 |  | Survivors (Mus musculus [36]): 3; MST increase (Mus musculus [5]): inactive; MST increase (Mus musculus [37]): inactive; Survivors (Mus musculus [38]): 0; Survivors (Mus musculus [39]): 3; Survivor increase (Mus musculus [40]): inactive
5 | Nc1nc(O)c2ncn(COC(CO)COP(=O)(O)O)c2n1 (stereo not drawn) | inactive | > 200 | 11.3 | 0.2 | 700 | 1.7 | 10 | 12 | 6 | 0.002 | <0.001 | inactive | inactive | 10.5 | <0.01 | Survivors (Mus musculus [41]): 12; Survivors (Mus musculus [42]): 1; Survivors (Mus musculus [43]): 2
6 | Nc1nc(O)c2ncn(COC(COP(=O)(O)O)COP(=O)(O)O)c2n1 | inactive | > 200 | 10.8 | 0.4 | 800 | 5 | 9.6 | 8 | 13 |  | <0.02 | inactive | inactive | 10.6 | <0.05 | Survivors (Mus musculus [44]): 4; Survivors (Mus musculus [45]): 6; Survivor increase (Mus musculus [40]): inactive; Survivors (Mus musculus [33]): 8
7 | Nc1ncnc2c1ncn2COC1COP(=O)(O)OC1 (stereo not drawn) |  |  |  | 600 |  | > 1000 |  |  |  |  |  |  |  |  |  | 
